Experimental data: ChEMBL document CHEMBL1212900, “Falcipain inhibitors: optimization studies of the 2-pyrimidinecarbonitrile lead series” (J Med Chem, 2010)

What was measured:
[1] = test system: Plasmodium falciparum; experiment: Antiplasmodial activity against Plasmodium falciparum W2 after 48 hrs; assay type: functional, organism-based; conditions: W2, 48 h
In short: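 W2 P. falciparum grown in human erythrocytes, 2% hematocrit, RPMI with 10% human serum or 0.5% AlbuMAX II; sorbitol-synchronized. Serial dilutions from DMSO stocks added at ring stage for 48 h, medium and drug renewed at 24 h. Cells fixed in 1% formaldehyde, stained with YOYO-1, parasitemia counted by flow cytometry; IC50 from percent parasitemia versus untreated controls.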

[2] = Inhibition of Plasmodium falciparum falcipain-2 expressed in Escherichia coli
In short: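 Recombinant E. coli-expressed, refolded enzyme at 0.25 nM in 100 mM sodium acetate pH 5.5, 500 μM CHAPS, 10 mM DTT, DMSO ≤1%. Substrate H-D-Val-Leu-Arg-AFC at 30 μM final. Inhibitor dilutions mixed with substrate, enzyme added last; fluorescence followed 1 h at room temperature. IC50 from percent activity versus concentration.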

[3] = Inhibition of Plasmodium falciparum falcipain-3 expressed in Escherichia coli
In short: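 Refolded recombinant enzyme from E. coli, 2 nM, in 100 mM sodium acetate pH 5.5 with 500 μM CHAPS and 10 mM DTT, DMSO up to 1%. H-D-Val-Leu-Arg-AFC at 150 μM final. Reaction started by enzyme addition; fluorescence monitored 1 h at room temperature. IC50 derived from percent activity plotted against inhibitor concentration.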

Row | SMILES | IC50 [1] [nM] | IC50 [2] [nM] | IC50 [3] [nM]
1 | CC(C)CN(c1nc(C#N)ncc1Cl)N(CCCN1CCN(C)CC1)C(=O)Cc1ccccc1 | 108 | 11 | 78
2 | CCC(CC)N(NC(=O)c1ccc(CN2CCN(C)CC2)cc1)c1nc(C#N)ncc1Br | 1610 | 187 | 2040
3 | CCCC(CCC)CN(NC(=O)c1ccc(CN2CCN(C)CC2)cc1)c1nc(C#N)ncc1Br | 1200 | 81 | 802
4 | CN1CCN(Cc2ccc(C(=O)NN(CC3CCCO3)c3nc(C#N)ncc3Br)cc2)CC1 (centres undefined) | 1880 | 14 | 99
5 | CC(C)CN(c1nc(C#N)ncc1Br)N(CCCN1CCN(C)CC1)C(=O)Cc1ccccc1 | 214 | 6 | 27
6 | CC(C)CN(c1nc(C#N)ncc1Br)N(CCCN1CCN(C)CC1)C(=O)c1ccccc1 | 166 | 7 | 78
7 | CC(C)CN(c1nc(C#N)ncc1Br)N(CCCN1CCN(C)CC1)C(=O)c1ccc(F)cc1 | 346 | 9 | 105
8 | CN1CCN(Cc2ccc(C(=O)NN(CC(C)(C)C)c3nc(C#N)ncc3Br)cc2)CC1 | 409 | 19 | 158
9 | CC(=O)NC1CCC(N(NC(=O)c2ccc(CN3CCN(C)CC3)cc2)c2nc(C#N)ncc2Br)CC1 (centres undefined) | 1310 | 8 | 88
10 | CCCCC(CCCC)CN(NC(=O)c1ccc(CN2CCN(C)CC2)cc1)c1nc(C#N)ncc1Br | 566 | 293 | 656
11 | COc1ccc2oc(C(=O)NN(CC(C)C)c3nc(C#N)ncc3Br)cc2c1 |  | 183 | 1240
12 | CC(C)CN(NC(=O)c1ccc2ccccc2c1)c1nc(C#N)ncc1Br |  | 65 | 645
13 | Cc1c(C(=O)NN(CC(C)C)c2nc(C#N)ncc2Br)oc2ccccc12 |  | 223 | 1430
14 | COCc1cnc(C#N)nc1N(CC(C)C)NC(=O)OC(C)(C)C |  | 8400 | > 10000
15 | CC(C)N1CCC(N(NC(=O)OC(C)(C)C)c2nc(C#N)ncc2Br)CC1 |  | 902 | 5240
16 | Cc1nn(-c2ccccc2)nc1C(=O)NN(CC(C)C)c1nc(C#N)ncc1Br |  | 676 | 1100
17 | CC(C)(C)OC(=O)NN(CCC1C=CCC1)c1nc(C#N)ncc1Br (centres undefined) |  | 12 | 311
18 | CC(C)(C)OC(=O)NN(CCc1ccccc1)c1nc(C#N)ncc1Br |  | 93 | 557
19 | CC(C)CN(NC(=O)c1ccc(-c2ccccc2)s1)c1nc(C#N)ncc1Br |  | 6 | 549
20 | CC(C)CN(NC(=O)c1nccc2ccccc12)c1nc(C#N)ncc1Cl |  | 7 | 197
21 | CC(C)CN(NC(=O)c1cnoc1-c1ccccc1)c1nc(C#N)ncc1Cl |  | 8 | 128
22 | CC(C)CN(NC(=O)C1(c2ccc(Cl)cc2)CC1)c1nc(C#N)ncc1Br |  | 15 | 69
23 | CC(C)(C)OC(=O)NN(c1nc(C#N)ncc1Br)C1CCCC1 |  | 9 | 56
24 | CC(C)(C)OC(=O)NN(Cc1ccoc1)c1nc(C#N)ncc1Br |  | 60 | 183
25 | CC(C)CN(NC(=O)C(N)c1ccccc1)c1nc(C#N)ncc1Br (centres undefined) |  | 7 | 34
26 | CC(C)CN(NC(=O)c1cc(-c2ccccc2)no1)c1nc(C#N)ncc1Br |  | 10 | 359
27 | CC(C)CN(NC(=O)C(C)(C)c1ccccc1)c1nc(C#N)ncc1Br |  | 18 | 60
28 | CC(C)CN(NC(=O)c1cc2cc(OCc3ccccc3)ccc2[nH]1)c1nc(C#N)ncc1Br |  | 103 | 4650

Stronger by IC50 [2], values ahead:

Row | IC50 [1] [nM] | IC50 [2] [nM] | IC50 [3] [nM] | SMILES
29 | 806 | 4 | 18 | CC(C)CN(NC(=O)C(C)(C)c1ccc(OCCN2CCOCC2)cc1)c1nc(C#N)ncc1Cl
30 | 262 | 4 | 68 | CC(C)CCN(NC(=O)c1ccc(CN2CCN(C)CC2)cc1)c1nc(C#N)ncc1Br
31 | 24 | < 0.5 | 11 | CN1CCN(Cc2ccc(C(=O)NN(c3nc(C#N)ncc3Br)C3CCCC3)cc2)CC1
32 | 41 | 0.7 | 6 | CCCN1CCN(Cc2ccc(CC(=O)NN(CC(C)C)c3nc(C#N)ncc3Cl)cc2)CC1
33 | 263 | 2 | 16 | CN1CCN(Cc2ccc(C(=O)NN(CC3CCCCC3)c3nc(C#N)ncc3Br)cc2)CC1
34 | 1490 | 5 | 17 | CN1CCN(Cc2ccc(C(=O)NN(CC3(C)CCCCC3)c3nc(C#N)ncc3Br)cc2)CC1
35 | 76 | 1 | 107 | CC(C)CN(NC(=O)c1cc2cc(OCCN3CCNCC3)ccc2o1)c1nc(C#N)ncc1Cl
36 | 193 | 2 | 75 | CC1OCCC1CN(NC(=O)c1ccc(CN2CCN(C)CC2)cc1)c1nc(C#N)ncc1Br (centres undefined)
37 | 33 | 1 | 46 | CC(C)CN(NC(=O)c1cc(CN2CCN(C)CC2)on1)c1nc(C#N)ncc1Br
38 | 21 | 0.7 | 12 | CC(C)CN(NC(=O)c1ccc(CN2CCN(C)CC2)o1)c1nc(C#N)ncc1Br
39 | 721 | 4 | 180 | CN1CCN(Cc2ccc(C(=O)NN(Cc3ccco3)c3nc(C#N)ncc3Br)cc2)CC1
40 | 177 | 4 | 45 | CN1CCN(Cc2ccc(C(=O)NN(CCC3CCCC3)c3nc(C#N)ncc3Br)cc2)CC1
41 | 98 | 0.7 | 16 | CN1CCN(Cc2ccc(C(=O)NN(CC3CC=CC3)c3nc(C#N)ncc3Br)cc2)CC1
42 | 253 | 5 | 46 | CC(C)CN(NC(=O)C(C)(C)c1ccc(CN2CCN(C)CC2)cc1)c1nc(C#N)ncc1Cl
43 | 1080 | 5 | 330 | CN1CCN(Cc2ccc(C(=O)NN(CC3CC3)c3nc(C#N)ncc3Br)cc2)CC1
44 | 33 | < 0.2 | 32 | CC(C)CN(NC(=O)c1ccc(N2CCN(C)CC2)cc1)c1nc(C#N)ncc1Br
45 | 48 | 0.4 | 61 | CC(C)CN(NC(=O)c1cc2cccc(CN3CCN(C)CC3)c2o1)c1nc(C#N)ncc1Br
46 | 194 | 2 | 44 | CCC(CC)CN(NC(=O)c1ccc(CN2CCN(C)CC2)cc1)c1nc(C#N)ncc1Br
47 | 1 | < 0.5 | < 3 | CC(C)CN(NC(=O)c1cncc(-c2ccc(CN3CCN(C)CC3)cc2)c1)c1nc(C#N)ncc1Br

Row | IC50 [1] [nM] | IC50 [2] [nM] | IC50 [3] [nM] | SMILES
48 | 104 | 2 | 110 | CN1CCN(Cc2ccc(C(=O)NN(c3nc(C#N)ncc3Br)C3CCCC3(C)C)cc2)CC1 (centres undefined)
49 | 1500 | 3 | 39 | CN1CCN(Cc2ccc(C(=O)NN(CCC(C)(C)C)c3nc(C#N)ncc3Br)cc2)CC1
50 | 870 | 2 | 90 | CC(C)CN(NC(=O)c1ccc(OCCN2CCOCC2)cc1)c1nc(C#N)ncc1Cl
51 | 403 | 1 | 8 | CC(C)CN(NC(=O)Cc1ccc(OCCN2CCOCC2)cc1)c1nc(C#N)ncc1Cl
52 | 15 | 0.4 | 55 | CC(C)CN(NC(=O)c1ccc(CN2CCN(C)CC2)cc1)c1nc(C#N)ncc1Br
53 | 90 | 2 | 173 | CN1CCN(Cc2ccc(C(=O)NN(c3nc(C#N)ncc3Br)C3CCC3)cc2)CC1
54 | 236 | 3 | 21 | CC(C)CN(NC(=O)C(C)(C)c1ccc(CN2CCN(C)CC2)cc1)c1nc(C#N)ncc1Br
55 | 82 | 2 | 41 | C[C@H]1CCC[C@H]1N(NC(=O)c1ccc(CN2CCN(C)CC2)cc1)c1nc(C#N)ncc1Br (relative stereo)
56 | 68 | 0.9 | 45 | CC1CCC(N(NC(=O)c2ccc(CN3CCN(C)CC3)cc2)c2nc(C#N)ncc2Br)C1 (centres undefined)
57 | 25 | < 0.5 | 32 | CCCN1CCN(c2ccc(C(=O)NN(CC(C)C)c3nc(C#N)ncc3Br)cc2)CC1
58 | 18 | 0.2 | 3 | CCCN1CCN(Cc2ccc(CC(=O)NN(CC(C)C)c3nc(C#N)ncc3Br)cc2)CC1
59 | 333 | 2 | 133 | CN1CCN(Cc2ccc(C(=O)NN(Cc3ccoc3)c3nc(C#N)ncc3Br)cc2)CC1
60 | 43 | 0.7 | 5 | CC(C)CN(NC(=O)Cc1ccc(CN2CCN(C)CC2)cc1)c1nc(C#N)ncc1Cl
61 |  | 3 | 62 | CC(C)(C)OC(=O)NN(CC1CCC1)c1nc(C#N)ncc1Br
62 |  | 1 | 21 | Cc1cc(C)c(CC(=O)NN(CC(C)C)c2nc(C#N)ncc2Br)c(C)c1
63 |  | < 0.5 | 15 | CC(C)CN(NC(=O)c1cccc(-c2ccncc2)c1)c1nc(C#N)ncc1Br
64 |  | < 0.5 | 4 | CC(C)CN(NC(=O)c1cncc(-c2ccccc2)c1)c1nc(C#N)ncc1Br
65 |  | 0.8 | 164 | Cc1nc(-c2ccc(C(=O)NN(CC(C)C)c3nc(C#N)ncc3Br)cc2)cs1
66 |  | 5 | 451 | CC(C)CN(NC(=O)c1cc(-c2cccs2)[nH]n1)c1nc(C#N)ncc1Cl
